From PubChem
This is a sample that favours compounds with a hit; in the whole collection about 3.7% have one here.
EBV gp42 block = inhibitors of Epstein-Barr virus glycoprotein 42 | Q1HVG2 | hit rate 0.42% among 220,000 | inhibition, % (tested at 21.74 µM) | Fluorescence polarization binding assay, mP read-out; in the data active = inhibition above about 50%
Target sequence (Q1HVG2 whole entry, looked up): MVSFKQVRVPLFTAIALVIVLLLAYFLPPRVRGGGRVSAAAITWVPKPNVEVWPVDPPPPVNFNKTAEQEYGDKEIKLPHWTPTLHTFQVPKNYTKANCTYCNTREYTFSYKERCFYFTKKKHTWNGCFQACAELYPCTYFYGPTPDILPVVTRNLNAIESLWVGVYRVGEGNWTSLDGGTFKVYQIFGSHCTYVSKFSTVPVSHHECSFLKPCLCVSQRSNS
RBBP9 inh = inhibitors of human serine hydrolase RBBP9; hit rate 0.2% among 220,000; O75884; AID 1515; recombinant RBBP9, FP-Rh probe fluorescence polarization; inhibition, % at 7.94 µM;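 active = inhibition above the campaign mean of all tested compounds plus 3 SD, cut at about 14% in these data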
Target sequence (O75884 whole entry, looked up): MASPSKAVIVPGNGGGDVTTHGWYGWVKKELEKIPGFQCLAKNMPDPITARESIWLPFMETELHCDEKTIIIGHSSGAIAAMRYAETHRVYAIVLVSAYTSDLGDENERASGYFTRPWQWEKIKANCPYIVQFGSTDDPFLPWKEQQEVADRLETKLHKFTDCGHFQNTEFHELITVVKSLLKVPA
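Assay system: recombinant human RBBP9; Reagent: Serine-hydrolase probe FP-Rh, 375 nM pre-mixing; Doses: 7.94 µM single dose, 0.794% DMSO; Incubation: 30 min then 45 min, 25 °C; Detection: fluorescence polarization (mP), excitation 525 nm, emission 598 nm; Evaluation: percent inhibition from mP, scaled between DMSO and no-protein wells.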
14-3-3 Bad inh = disrupts binding of bovine 14-3-3 zeta to phospho-Bad peptide; inhibition, % at 21.7 µM; TR-FRET 14-3-3zeta/Dy647-pBad peptide displacement, 1 h; hit rate 0.71% among 220,000; P63103;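 active = inhibition above about 70%, limit read from the data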
WT yeast gro inh = growth inhibition of WT yeast, mitochondrial fusion screen; mitochondrial fusion phenotypic screen, WT strain; inhibition, % at 10 µM; hit rate 2.1% among 190,000; in the data active = inhibition above about 58%; tested in S. cerevisiae
eIF4E 4G PPI = eIF4E/eIF4G interaction inhibition in translation initiation | P63073+Q04637 | TR-FRET eIF4E-eIF4GI(517-606) binding, 2 h | inhibition, % at 21.7 µM | hit rate 0.37% among 220,000 | AID 782
p47phox inh = inhibitors of human p47phox binding | hit rate 0.53% among 220,000 | P14598 | AID 1274 | p47phox/p22phox peptide binding, fluorescence polarization, 2 h | inhibition, % at 24.7 µM
Hits are given with their value; 0 = inactive; - = no result given; [ ] = dose if it differs, or a comment.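 Rule for the calls, unless noted: active = inhibition above about 30% (limit read from the data); inactive = the rest.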

SMILES	EBV gp42 block	RBBP9 inh	14-3-3 Bad inh	WT yeast gro inh	eIF4E 4G PPI	p47phox inh
Cc1ccc(C(=O)/C=C/c2ccc(-c3ccc(C)cc3)o2)cc1	0	0	0	0	0	0
CCc1ccc(NC(=S)N2CCCCCCC2)cc1	0	0	0	64	0	0
COc1ccc(NC(=O)Cn2nnc(-c3ccccc3F)n2)cc1	0	0	0	0	0	54
COCCn1c(=S)[nH]c2cc(C(=O)N3CCc4ccccc43)ccc2c1=O	0	0	0	76.5	0	0
COc1ccc(NC(=S)NC(C)c2ccncc2)cc1OC (configuration not stated)	0	0	0	0	0	0
O=C(NC1CC1)C1=C[C@@H](c2ccc(Br)cc2)C[C@@H](OCc2ccc(CO)cc2)O1	0	-	0	-	0	0
CCN1CCN(CCNC(=O)c2ccc(/C=C3/Sc4ccccc4N(Cc4ccccc4C)C3=O)cc2)CC1	0	0	70	77	0	104
CCOc1ccccc1OCC(=O)Nc1nc2ccccc2[nH]1	0	0	0	0	0	0
C1CCN=C(Nc2nn[nH]n2)CC1	0	0	71	0	0	0
COc1ccc(-c2nc(-c3cccnc3)no2)cc1OC	0	0	0	-	0	0
CCOC(=O)/C(C#N)=C\N(C)C	0	0	0	0	0	39.5
CC(C)(C)n1ncc(Oc2ccc(Oc3cnn(C(C)(C)C)c(=O)c3Cl)cc2)c(Cl)c1=O	-	0	-	-	-	-
O=C(CN1CCCCC1)Nc1ccccc1Oc1ccccc1	0	0	0	-	0	0
C[C@@H](C(=O)NCc1ccccc1)[C@H]1C[C@]1(C)[C@H](NC(=O)OCc1ccccc1)c1ccccc1	0	0	0	0	0	0
COc1cc(/C=C/C(=O)OC(C)C(=O)Nc2c(C)n(C)n(-c3ccccc3)c2=O)ccc1OCC#N (configuration not stated)	0	0	0	0	0	0
CC(C)(C)C(=O)Nc1ccccc1C(=O)OCC(=O)c1ccc2c(c1)OCCO2	0	0	0	0	0	0
COc1cc(OC)cc(C(=O)NC(=S)Nc2nnn(C)n2)c1	0	0	0	-	0	0
Cc1cc(C)c2c(c1)/C(=C/C(=O)c1ccc(Br)s1)C(=O)N2	0	0	0	86.5	0	0
COc1ccc(C(NC(=O)c2ccccc2F)NC(=O)c2ccccc2F)cc1	0	0	0	0	0	0
Cc1ccc(Oc2nc3c(C)cccn3c(=O)c2/C=C(\C#N)C(N)=O)cc1	0	0	0	-	41	0
COc1ccc(/C=C2\N=C(c3ccccc3Cl)NC2=O)cc1	0	0	0	-	0	0
COc1ccc(CNCCc2ccc(Cl)cc2)cc1OCc1ccccc1	0	0	0	82	0	0
Oc1[nH]c(=S)sc1/C=C1\C(c2ccccc2)=Nc2ccccc21	0	0	0	0	0	32.4
Cc1ccc2[nH]c(=O)c3cc(C(=O)N(C)c4ccccc4C)sc3c2c1	0	0	0	-	0	0
CN1/C(=C/c2cc[n+](C)c3ccccc23)C=Cc2ccccc21	0	0	0	91.0	0	0
SMILES	EBV gp42 block	RBBP9 inh	14-3-3 Bad inh	WT yeast gro inh	eIF4E 4G PPI	p47phox inh
COC(=O)[C@H](CCSC)NC(=O)Nc1cc(OC)cc(OC)c1	0	0	0	-	0	0
C=CCC(C)(NCc1ccccc1)c1ccco1 (configuration not stated)	0	0	72	0	0	0
O=C(O)C1Nc2c(O)cccc2C2C=CCC12 (configuration not stated)	107.8	0	82.8[fluorescence artefact?]	0	48.5[fluorescence artefact?]	0
C=C(C)Cn1cnc2c(oc3nc4c(cc32)CCCC4)c1=O	0	0	0	-	0	0
CC(C)c1ccc(/C=C2\CC/C(=C\C=N\N(C)C)C2=O)cc1	0	0	0	0	0	76
CCN(CC)c1ncccc1C(=O)NCc1cccs1	0	0	0	0	0	0
Cc1nc(Nc2ccc3c(c2)OCCO3)c2oc3ccccc3c2n1	0	0	73.5	0	0	0
Cn1ccnc1Sc1ccc(C(N)=O)cc1[N+](=O)[O-]	0	0	0	0	0	0
Cc1ccc(C(C(=O)NC2CCCCC2)N(Cc2ccco2)C(=O)Cc2c[nH]c3ccccc23)o1 (configuration not stated)	0	0	0	70.7	0	0
Cc1ccc2cc(/C=C3\N=C(c4ccccc4)OC3=O)c(N3CCOCC3)nc2c1	157.5	0	0	0	0	0
Oc1cccc(NC(=S)Nc2ccccc2)c1	0	0	99.4	-	0	0
Cc1ccc(C)c(Nc2ncccc2C(=O)NCc2cccs2)c1	0	0	0	64	0	0
Cc1nc(-c2ccc(Cl)cc2)sc1C1(C)CC(c2cccc([N+](=O)[O-])c2)=NO1 (configuration not stated)	0	-	0	-	0	0
C=CCn1c(SCC(=O)Nc2ccccc2OC)nnc1-c1ccccn1	0	0	79	0	0	0
N/C(=N\OC(=O)c1cc(-c2ccccc2)nc2ccccc12)c1ccccn1	0	0	0	66	0	0
O=C(NCCN1CCCOC1=O)C(=O)NCCN1CCCOC1=O	0	0	0	-	0	0
Clc1nc(-c2cccnc2)nc2scc(-c3ccccc3)c12	0	0	0	77.0	0	0
O=C(NCCN1CCOCC1)c1ccc2c(c1)N(Cc1ccccc1F)C(=O)c1ccccc1S2	0	0	0	0	0	0
O=Cc1c(N2CCC3(CC2)OCCO3)nc2ccccn2c1=O	0	0	0	-	0	0
CCC1NC(=S)NC(C)=C1C(=O)c1ccccc1 (configuration not stated)	0	0	0	0	0	0
CCc1nc(N2CCC(C)CC2)c2oc3ccccc3c2n1	0	0	0	73.4	0	0
COc1cccc(CNC(=O)CNC(=S)N(Cc2ccccc2)Cc2ccccc2F)c1	0	0	0	72	0	0
CN(C)CCCN(C(=O)c1ccc2c(c1)CCCC2)c1nc2ccc(Cl)cc2s1	0	0	0	80	0	0
Cc1ccc(CNC(=O)C2CC(c3ccccc3F)=NO2)cc1 (configuration not stated)	0	-	0	-	0	0
Cc1ccccc1NC(=S)NCCC(c1ccccc1)c1ccccc1	0	0	0	78.8	0	0
CC(=O)Nc1sc2c(c1C(c1ccc(Cl)cc1)N1CCOCC1)CCCC2 (configuration not stated)	0	0	0	81	0	0
O=C1c2ccccc2C(=O)N1CCCCN(C(=O)c1cc([N+](=O)[O-])ccc1Cl)c1ccc(Cl)cc1	0	0	0	66.2	0	0
Cn1c(O)c(C=Nc2ccc(N3CCOCC3)cc2)c(=O)n(C)c1=S	111.9	0	0	0	0	0
